The values that follow come from ChEMBL document CHEMBL4390674, “Defining Structure-Functional Selectivity Relationships (SFSR) for a Class of Non-Catechol Dopamine D1 Receptor Agonists” (J Med Chem, 2019).

In series [1] the target is T1, D(1A) dopamine receptor (Homo sapiens, UniProt P21728). Nature of the series: Agonist activity at recombinant human D1 receptor expressed in HEK29T cells assessed as induction of stimulatory G-protein-mediated cAMP accumulation at 10'4M measured after 15 mins by Glosensor-based FLIPR assay. The series is classed as functional, cell-based. Summed up:
(§1)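 GloSensor-22F cAMP biosensor in HEK293T cells co-expressing human D1, seeded in DMEM + 1% dialyzed FBS; next day GloSensor reagent equilibrated ≥15 min at room temperature in HBSS/20 mM HEPES pH 7.4, then drug added in HBSS/HEPES/0.1% BSA/0.01% ascorbic acid. Luminescence read after 15 min; normalized to dopamine maximum (100%); sigmoidal fit; maximum tested 10⁻⁴ M; ≥3 experiments in triplicate.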
A general note: cAMP levels reflect the balance of adenylyl cyclase and phosphodiesterase activity.

Series [2] has as its target T1, D(1A) dopamine receptor. Description: Agonist activity at recombinant C-terminal RLuc8-fused human D1 receptor expressed in HEK29T cells co-expressing N-terminal Venus-tagged beta-arrestin2 assessed as increase in beta-arrestin2 recruitment at 10^-4M measured after 15 mins in presence of coelenterazine H by BRET assay relative to dopamine. The series is classed as cell-based. In general terms: Arrestin recruitment assays detect the binding of arrestin to an activated receptor.

The target of series [3] is T1, D(1A) dopamine receptor. Nature of the series: Agonist activity at recombinant human D1 receptor expressed in HEK29T cells assessed as induction of stimulatory G-protein-mediated cAMP accumulation at 10'4M measured after 15 mins by Glosensor-based FLIPR assay relative to dopamine. The series is classed as functional, cell-based. A digest of the protocol: as §1
For series [4], the target named is T1, D(1A) dopamine receptor. Nature of the series: Agonist activity at recombinant C-terminal RLuc8-fused human D1 receptor expressed in HEK29T cells co-expressing N-terminal Venus-tagged beta-arrestin2 assessed as increase in beta-arrestin2 recruitment at 10^-4M measured after 15 mins in presence of coelenterazine H by BRET assay. Format: cell-based.
Series [5] is described as follows: Ratio of drug level in brain to plasma in Swiss albino mouse at 50 mg/kg, ip measured up to 4 hrs by LC-MC/MS analysis. Format: ADME, organism-based. Summed up:
(§2)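 Male Swiss Albino mice (nine), 50 mg/kg i.p. in 5% NMP/5% Solutol HS-15/90% saline; plasma and brain taken from three mice per time point at 0.5, 1.5 and 4 h; brain homogenized 2:1 in ice-cold PBS pH 7.4; LC-MS/MS quantitation (LLOQ 1.01 ng/mL plasma, 3.03 ng/g brain); noncompartmental analysis.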

Series [6] addresses T1, D(1A) dopamine receptor. Description: Bias factor, transduction co-efficient for agonist activity at recombinant human D1 receptor expressed in HEK29T cells assessed as induction of stimulatory G-protein-mediated cAMP accumulation to agonist activity at recombinant C-terminal RLuc8-fused human D1 receptor expressed in HEK29T cells co-expressing N-terminal Venus-tagged beta-arrestin2 assessed as increase in beta-arrestin2 recruitment. Format: functional, cell-based. A digest of the protocol:
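Dopamine as full-agonist reference; transduction coefficients log(τ/KA) for Gs-cAMP (GloSensor) and β-arrestin2 (BRET) computed relative to dopamine and averaged across experiments; bias factor derived by Kenakin method from the difference between Gs and β-arrestin2 coefficients.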

The nature of series [7]: Cmax in Swiss albino mouse brain at 50 mg/kg, ip measured up to 4 hrs by LC-MC/MS analysis. Format: ADME, organism-based. On the set-up: dose 50 mg/kg, route intraperitoneal. A digest of the protocol:
as §2

Series [8] has as its target T1, D(1A) dopamine receptor. Nature of the series: Agonist activity at recombinant C-terminal RLuc8-fused human D1 receptor expressed in HEK29T cells co-expressing N-terminal Venus-tagged beta-arrestin2 assessed as increase in beta-arrestin2 recruitment measured after 15 mins in presence of coelenterazine H by BRET assay. Format: cell-based. The following applies: read-out: EC50.

The target in series [9] is T1, D(1A) dopamine receptor. Description: Agonist activity at recombinant C-terminal RLuc8-fused human D1 receptor expressed in HEK29T cells co-expressing N-terminal Venus-tagged beta-arrestin2 assessed as increase in beta-arrestin2 recruitment measured after 15 mins in presence of coelenterazine H by BRET assay relative to dopamine. The series is classed as cell-based.

Series [10] concerns the target T1, D(1A) dopamine receptor. Description: Agonist activity at recombinant human D1 receptor expressed in HEK29T cells assessed as induction of stimulatory G-protein-mediated cAMP accumulation measured after 15 mins by Glosensor-based FLIPR assay. Format: functional, cell-based. A digest of the protocol: as §1
Series [11] is described as follows: Cmax in Swiss albino mouse plasma at 50 mg/kg, ip measured up to 4 hrs by LC-MC/MS analysis. Format: ADME, organism-based. More on the design: dose 50 mg/kg, route intraperitoneal. Summed up:
as §2

Series [12] addresses T1, D(1A) dopamine receptor. Nature of the series: Agonist activity at recombinant human D1 receptor expressed in HEK29T cells assessed as induction of stimulatory G-protein-mediated cAMP accumulation measured after 15 mins by Glosensor-based FLIPR assay relative to dopamine. Format: functional, cell-based. A digest of the protocol:
as §1

Series [13] is described as follows: Toxicity in Swiss albino mouse at 50 mg/kg, ip measured up to 4 hrs. The series is classed as organism-based. Particulars: in vivo.

The source made the active and inactive calls. The calls are words filed in the database; no cut-off is given here.

T1 sequence (P21728 whole entry): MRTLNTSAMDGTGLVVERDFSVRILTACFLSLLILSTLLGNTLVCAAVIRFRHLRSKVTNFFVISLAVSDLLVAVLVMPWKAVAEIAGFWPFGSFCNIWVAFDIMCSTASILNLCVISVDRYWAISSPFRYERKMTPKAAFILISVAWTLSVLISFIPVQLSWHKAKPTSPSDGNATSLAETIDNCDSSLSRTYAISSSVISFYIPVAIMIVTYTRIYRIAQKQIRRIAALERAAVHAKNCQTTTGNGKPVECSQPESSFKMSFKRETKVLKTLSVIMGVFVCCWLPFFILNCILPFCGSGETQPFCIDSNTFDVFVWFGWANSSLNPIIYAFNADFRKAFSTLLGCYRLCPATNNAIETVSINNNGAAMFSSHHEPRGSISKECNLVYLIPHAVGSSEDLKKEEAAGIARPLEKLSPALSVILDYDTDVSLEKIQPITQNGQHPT

The term Emax denotes the size of the effect at its maximum, as opposed to the concentration needed. Consider `Cc1cc(Oc2nccc3occc23)cc(C)c1-c1cccc2nccn12`, for which the outcome on D(1A) dopamine receptor [1] and on D(1A) dopamine receptor [4] was inactive. The Emax entry at D(1A) dopamine receptor [2] and on D(1A) dopamine receptor [3] was “inactive” in each case.

Take `FC(F)(F)c1cc(-c2cccc3nccn23)ccc1Oc1nccc2occc12`: the outcome at D(1A) dopamine receptor [1] and on D(1A) dopamine receptor [4] was inactive. Further, the Emax entry on D(1A) dopamine receptor [2] and at D(1A) dopamine receptor [3] was “inactive” in each case.

As a reminder, the Cmax is the highest concentration seen after dosing. Usually EC50 stands for the concentration needed to bring the measured effect to its halfway point. Take `Nc1cc(Oc2nccc3occc23)ccc1-c1cccc2nccn12`: in series [5], the BPR was in the range of 1.2 to 1.6. Further, the fold change (FC) on D(1A) dopamine receptor [6] was determined as 1.7. The Cmax in series [7] and in series [11] was 100 µM each time. Also, the results for the EC50 on D(1A) dopamine receptor [8] and on D(1A) dopamine receptor [10] were 790 nM and 10 nM, respectively. For the same molecule, the Emax on D(1A) dopamine receptor [9] was found to be 54%; at D(1A) dopamine receptor [12], 91%. In series [13], the Activity entry is on record as “Non-Toxic”.

As to `FC(F)(F)c1cc(Oc2cc(N3CCCCC3)ccn2)ccc1-c1cccc2nccn12`, the result on D(1A) dopamine receptor [1] was inactive. Also, the Emax result at D(1A) dopamine receptor [3] is “inactive”. Moreover, the EC50 at D(1A) dopamine receptor [8] is above 10000 nM.

With `Cc1ncc2nccn2c1-c1ccc(Oc2nccc3occc23)c(C(F)(F)F)c1`, the result at D(1A) dopamine receptor [1] and on D(1A) dopamine receptor [4] was inactive. Also, the Emax result on D(1A) dopamine receptor [2] and at D(1A) dopamine receptor [3] was “inactive” throughout.

As to `Cc1cc(Oc2nccc3ccsc23)ccc1-c1c(C)ncc2nccn12`, the fold change (FC) on D(1A) dopamine receptor [6] is 1.9. Further, the results for the EC50 on D(1A) dopamine receptor [8] and at D(1A) dopamine receptor [10] were 22 nM and 0.23 nM, respectively. Besides, the maximal effect (Emax) on D(1A) dopamine receptor [9] came out at 63%; at D(1A) dopamine receptor [12], 100%.
